In ChEMBL document CHEMBL1127804 (J Med Chem, 1994):

How the values were obtained:
CCRF-CEM [1] = assay: Tested for the inhibition of [14C]-DDATHF influx in CCRF-CEM cells of human leukemic lymphoblast; type: functional, cell-based
In short: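 Influx of (6R)-[14C]DDATHF (2 μM) into wild-type CCRF-CEM human leukemic lymphoblasts was measured with the inhibitor present. Ki was calculated from Dixon plots and reported as mean ± SE of two to seven separate experiments.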

CCRF-CEM [2] = assay: Tested for inhibitory concentration of cell growth against CCRF-CEM cell lines of human leukemic lymphoblast
CCRF-CEM [3] = assay: Tested for inhibition of [14C]-DDATHF influx in CEM/MTX cells of human leukemic lymphoblasts; type: functional, cell-based
In short: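 Influx of (6R)-[14C]DDATHF (2 μM) into CEM/MTX cells was measured. Before the assay, cells normally kept in 1 μM MTX were held out of MTX for 3–4 generations. Ki came from Dixon plots and is given as mean ± SE of two to seven separate experiments.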

SCC-7 = assay: Tested for inhibitory concentration against SCC-VII murine squamous carcinoma cell line; type: functional, cell-based; details: Mus musculus
In short: (§1)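 SCC VII (murine) or SCC25 (human) squamous carcinoma cells were plated at 2×10^3/well in DME with 10% FBS for 24 h at 37 °C, 5% CO2. Drug was added at 10 concentrations from 0.1 nM to 3 μM for a further 72 h. Growth was read by sulforhodamine B protein stain at 530 nm.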

CCRF-CEM [4] = assay: cells; details: Homo sapiens
Dihydrofolate reductase [5] = target: T1, Dihydrofolate reductase (Homo sapiens, UniProt P00374); assay: rested for inhibitory concentration against human dihydrofolate reductase(DHFR)
T1 sequence (P00374 whole entry): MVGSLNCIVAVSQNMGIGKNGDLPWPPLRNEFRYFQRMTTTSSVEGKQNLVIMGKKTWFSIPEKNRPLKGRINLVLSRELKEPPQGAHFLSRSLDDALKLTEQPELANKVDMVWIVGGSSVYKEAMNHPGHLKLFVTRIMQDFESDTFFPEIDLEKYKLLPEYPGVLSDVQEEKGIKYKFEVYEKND

MCF7 = assay: Tested for inhibitory concentration against MCF-7 human breast carcinoma cell line; type: functional, cell-based
In short: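 MCF-7 breast carcinoma cells were grown in replicate 24-well plates in α-MEM with 10% dialyzed FBS plus epithelial growth factor, hydrocortisone and insulin. Cells were exposed for 72 h at 37 °C under 6.5% CO2 and counted electronically with a Coulter counter. IC50 was estimated from semilog plots using averaged data from a single experiment on replicate plates.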

SCC-25 = assay: Tested for inhibitory concentration against human SCC25 cell line; type: functional, cell-based; in short: as §1
[6] = Ratio between Ki values of CCRF-CEM and CEM/MTX; type: functional
CCRF-CEM [7] = assay: Tested in vitro for inhibitory concentration against CCRF-CEM human Leukemic lymphoblast by using TS as primary target; type: functional, cell-based
CCRF-CEM [8] = assay: Tested in vitro for relative activity against CCRF-CEM human Leukemic lymphoblast by using TS as primary target; type: functional
Dihydrofolate reductase [9] = target: T1, Dihydrofolate reductase; assay: Tested for inhibitory concentration against human dihydrofolate reductase(DHFR)

SMILES	Ki (CCRF-CEM [1]) [µM]	Ki (CCRF-CEM [3]) [µM]	IC50 (SCC-7) [nM]	IC50 (MCF7) [nM]	IC50 (SCC-25) [nM]	IC50 (Dihydrofolate reductase [9]) [nM]	further results
CN(Cc1cnc2nc(N)nc(N)c2n1)c1ccc(C(=O)N[C@@H](CCC(=O)O)C(=O)O)cc1 [METHOTREXATE]	4.48	9.74	5.8	–	–	–	IC50 (CCRF-CEM [2]): 10.5 nM; IC50 (CCRF-CEM [4]): 2550 nM
Nc1nc(N)c2nc(CNc3ccc(C(=O)NC(CCCCNC(=O)c4ccccc4C(=O)O)C(=O)O)cc3)cnc2n1 (stereo not given)	–	–	4	2	17.9	–	IC50 (Dihydrofolate reductase [5]): 11.4 nM
Nc1nc(=O)c2nc(CNc3ccc(C(=O)N[C@@H](CCC(=O)O)C(=O)O)cc3)cnc2[nH]1 [FOLIC ACID]	167	8.95	–	–	–	–	Ratio [6]: 0.054
COc1cc(NCc2ccc3nc(N)nc(N)c3c2C)cc(OC)c1OC [TRIMETREXATE]	–	–	6.3	–	8	–	–
Nc1nc(N)c2nc(CNc3ccc(C(=O)N[C@@H](CCC(=O)O)C(=O)O)cc3)cnc2n1 [AMINOPTERIN]	–	–	4	–	6.9	–	–
CN(Cc1ccc2[nH]c(C=O)nc(=O)c2c1)c1ccc(C(=O)NC(CCC(=O)O)C(=O)O)s1 (stereo not given)	–	–	–	–	–	–	IC50 (CCRF-CEM [7]): 4.7 nM; Relative activity (CCRF-CEM [8]): 23
Nc1nc(N)c2nc(CNc3ccc(C(=O)NC(CCCNC(=O)c4ccccc4C(=O)O)C(=O)O)cc3)cnc2n1 (stereo not given)	0.65	0.44	0.89	0.7	1	12.2	IC50 (CCRF-CEM [2]): 1.08 nM; Ratio [6]: 0.68; IC50 (CCRF-CEM [4]): 110 nM
Nc1nc(N)c2nc(CNc3ccc(C(=O)NC(CCNC(=O)c4ccccc4C(=O)O)C(=O)O)cc3)cnc2n1 (stereo not given)	–	–	19	6	12.9	11.6	–
Nc1nc(=O)c2c([nH]1)NCC(CNc1ccc(C(=O)N[C@@H](CCC(=O)O)C(=O)O)cc1)N2C=O (stereo not given in full) [LEUCOVORIN]	–	0.74	–	–	–	–	–
Nc1nc(N)c2nc(CNc3c(Cl)cc(C(=O)NC(CCCNC(=O)c4ccccc4C(=O)O)C(=O)O)cc3Cl)cnc2n1 (stereo not given)	–	–	1.6	–	2.5	10.2	–
